The values that follow come from ChEMBL document CHEMBL4325933, “Potent, Selective, and Cell-Penetrating Inhibitors of Kallikrein-Related Peptidase 4 Based on the Cyclic Peptide MCoTI-II” (ACS Med Chem Lett, 2018).

Positions of bridges follow the written chain, without caps; N, C: chain ends. Residues, ends and D or L forms follow the SMILES beside them. Bounds are passed on as bounds.

In one series the target is T1, Kallikrein-5 (Homo sapiens, UniProt Q9Y337).
T1 sequence (Q9Y337 whole entry): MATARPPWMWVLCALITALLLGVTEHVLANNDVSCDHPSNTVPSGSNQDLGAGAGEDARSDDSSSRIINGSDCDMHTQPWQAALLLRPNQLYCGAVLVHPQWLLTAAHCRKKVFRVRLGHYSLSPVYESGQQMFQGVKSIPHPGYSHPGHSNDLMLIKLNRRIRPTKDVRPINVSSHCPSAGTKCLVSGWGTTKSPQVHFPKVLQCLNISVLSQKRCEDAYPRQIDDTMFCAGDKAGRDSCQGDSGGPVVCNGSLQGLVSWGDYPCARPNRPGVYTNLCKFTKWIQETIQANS
The series is described as follows: Inhibition of KLK5 (unknown origin) expressed in Pichia pastoris strain X-33 using Ac-YRSR-pNA as substrate preincubated for 30 mins followed by substrate addition and measured for 7 mins by spectrophotometric method.

The species named for series [1] is Homo sapiens. As to the kind of experiment: Selectivity ratio of Ki for KLK7 (unknown origin) expressed in Pichia pastoris strain X-33 to Ki for KLK4 (unknown origin) expressed in sf9 cells.
The species entered for series [2] is Homo sapiens. The series is described as follows: Selectivity ratio of Ki for thrombin (unknown origin) to Ki for KLK4 (unknown origin) expressed in sf9 cells.
A further series concerns the target T2, Kallikrein-14 (Homo sapiens, UniProt Q9P0G3).
T2 sequence (Q9P0G3 whole entry): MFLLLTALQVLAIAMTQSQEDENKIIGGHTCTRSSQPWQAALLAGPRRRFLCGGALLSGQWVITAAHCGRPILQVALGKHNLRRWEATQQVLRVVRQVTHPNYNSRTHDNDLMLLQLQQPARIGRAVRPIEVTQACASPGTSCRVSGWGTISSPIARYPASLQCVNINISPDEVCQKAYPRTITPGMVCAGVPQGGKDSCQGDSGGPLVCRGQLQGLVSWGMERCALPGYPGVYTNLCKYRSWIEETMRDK
The series is described as follows: Inhibition of KLK14 (unknown origin) expressed in sf9 cells using Ac-YANR-pNA as substrate preincubated for 30 mins followed by substrate addition and measured for 7 mins by spectrophotometric method.

For a further series, the system named is HeLa. The series is described as follows: Cytotoxicity against human HeLa cells up to 64 uM after 2 hrs by resazurin dye based assay. It counts as cell-based. A digest of the protocol:
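HeLa cells exposed to peptides for 2 h, concentrations up to 64 μM. Resazurin then added for 18 h at 37 °C. Resorufin absorbance read at 540 and 620 nm, and viability % expressed as the A620/A540 ratio. Three independent experiments, standard deviation.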
A general note: Resazurin is reduced to fluorescent resorufin, in cell work by metabolically active cells.

A further series has as its target Plasminogen (Homo sapiens, UniProt P00747). As to the kind of experiment: Inhibition of plasmin (unknown origin) using Ac-RM(O2)YR-pNA as substrate preincubated for 30 mins followed by substrate addition and measured for 7 mins by spectrophotometric method.
A further series addresses Coagulation factor X (Homo sapiens, UniProt P00742). As to the kind of experiment: Inhibition of factor 10a (unknown origin) using Ac-QRSR-pNA as substrate preincubated for 30 mins followed by substrate addition and measured for 7 mins by spectrophotometric method.
For series [3], the species on record is Homo sapiens. As to the kind of experiment: Selectivity ratio of Ki for KLK5 (unknown origin) expressed in Pichia pastoris strain X-33 to Ki for KLK4 (unknown origin) expressed in sf9 cells.
Series [4] is described as follows: Drug uptake in human HeLa cells at 4 uM using Alexa Fluor 488 conjugated test compound after 1 hr by trypan blue dye based flow cytometry relative to HIV-Tat. It counts as ADME, cell-based. The method, boiled down:
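HeLa cells given Alexa Fluor 488-conjugated peptides (4 μM). Mean fluorescence measured by flow cytometry before and after trypan blue quenching of extracellular signal. Values normalized to the HIV-TAT positive control (post-trypan blue). Three independent experiments, SD; one-way ANOVA with Tukey's post hoc test.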
For orientation: In flow cytometry, cells or beads pass a laser one at a time.

Another series concerns the target Plasma kallikrein (Homo sapiens, UniProt P03952). As to the kind of experiment: Inhibition of plasma kallikrein (unknown origin) using Ac-NLTR-pNA as substrate preincubated for 30 mins followed by substrate addition and measured for 7 mins by spectrophotometric method.
The species named for series [5] is Homo sapiens. The series is described as follows: Selectivity ratio of Ki for KLK14 (unknown origin) expressed in sf9 cells to Ki for KLK4 (unknown origin) expressed in sf9 cells.
For series [6], the species on record is Homo sapiens. As to the kind of experiment: Selectivity ratio of Ki for plasmin (unknown origin) to Ki for KLK4 (unknown origin) expressed in sf9 cells.
The species entered for series [7] is Homo sapiens. As to the kind of experiment: Selectivity ratio of Ki for factor 10a (unknown origin) to Ki for KLK4 (unknown origin) expressed in sf9 cells.
A further series addresses Kallikrein-7 (Homo sapiens, UniProt P49862). The series is described as follows: Inhibition of KLK7 (unknown origin) expressed in Pichia pastoris strain X-33 using KHLY-pNA as substrate preincubated for 30 mins followed by substrate addition and measured for 7 mins by spectrophotometric method.
A further series has as its target Trypsin (Homo sapiens, UniProt P07477+P07478+P35030). As to the kind of experiment: Inhibition of trypsin (unknown origin) using Bz-FVR-pNA as substrate preincubated for 30 mins followed by substrate addition and measured for 7 mins by spectrophotometric method. It counts as protein assay.
The target of the next series is T3, Coagulation factor XII (Homo sapiens, UniProt P00748).
T3 sequence (P00748 whole entry): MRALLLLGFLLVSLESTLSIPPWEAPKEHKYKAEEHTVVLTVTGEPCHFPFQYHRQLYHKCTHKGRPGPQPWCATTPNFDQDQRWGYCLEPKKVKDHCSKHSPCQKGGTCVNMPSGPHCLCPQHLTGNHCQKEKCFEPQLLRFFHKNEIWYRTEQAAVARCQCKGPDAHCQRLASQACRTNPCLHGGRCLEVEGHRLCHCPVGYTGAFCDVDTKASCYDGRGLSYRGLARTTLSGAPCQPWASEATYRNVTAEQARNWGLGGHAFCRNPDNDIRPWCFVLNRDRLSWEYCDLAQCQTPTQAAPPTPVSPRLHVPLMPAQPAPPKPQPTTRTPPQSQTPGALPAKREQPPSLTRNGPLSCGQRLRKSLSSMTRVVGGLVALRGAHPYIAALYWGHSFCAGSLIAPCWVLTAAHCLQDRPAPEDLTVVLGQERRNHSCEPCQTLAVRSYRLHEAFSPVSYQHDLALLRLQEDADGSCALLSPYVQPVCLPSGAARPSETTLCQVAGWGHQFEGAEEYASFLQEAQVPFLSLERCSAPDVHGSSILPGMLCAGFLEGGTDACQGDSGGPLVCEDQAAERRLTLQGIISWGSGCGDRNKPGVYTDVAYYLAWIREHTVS
As to the kind of experiment: Inhibition of factor 12a (unknown origin) using Ac-QRFR-pNA as substrate preincubated for 30 mins followed by substrate addition and measured for 7 mins by spectrophotometric method.

Another series addresses Prothrombin (Homo sapiens, UniProt P00734). The series is described as follows: Inhibition of thrombin (unknown origin) using Bz-FVR-pNA as substrate preincubated for 30 mins followed by substrate addition and measured for 7 mins by spectrophotometric method.
Series [8] is filed under the species Homo sapiens. As to the kind of experiment: Selectivity ratio of Ki for plasma kallikrein (unknown origin) to Ki for KLK4 (unknown origin) expressed in sf9 cells.
Series [9] is filed under the species Homo sapiens. The series is described as follows: Selectivity ratio of Ki for factor 12a (unknown origin) to Ki for KLK4 (unknown origin) expressed in sf9 cells.
Series [10] in a line: Stability in human serum at 200 uM up to 24 hrs by RP-HPLC analysis. The format is ADME, cell-free. The method, boiled down: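 Peptides incubated in human serum for up to 24 h. At each time point, the area of the peptide peak on analytical HPLC is expressed as a percentage of the peptide peak in PBS at 0 h. Three independent experiments, SD.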
The next series addresses Kallikrein-4 (Homo sapiens, UniProt Q9Y5K2). The series is described as follows: Inhibition of KLK4 (unknown origin) expressed in sf9 cells using Ac-FVQR-pNA as substrate preincubated for 30 mins followed by substrate addition and measured for 7 mins by spectrophotometric method.

Sequence of Plasma kallikrein (P03952 20-390 limits assumed): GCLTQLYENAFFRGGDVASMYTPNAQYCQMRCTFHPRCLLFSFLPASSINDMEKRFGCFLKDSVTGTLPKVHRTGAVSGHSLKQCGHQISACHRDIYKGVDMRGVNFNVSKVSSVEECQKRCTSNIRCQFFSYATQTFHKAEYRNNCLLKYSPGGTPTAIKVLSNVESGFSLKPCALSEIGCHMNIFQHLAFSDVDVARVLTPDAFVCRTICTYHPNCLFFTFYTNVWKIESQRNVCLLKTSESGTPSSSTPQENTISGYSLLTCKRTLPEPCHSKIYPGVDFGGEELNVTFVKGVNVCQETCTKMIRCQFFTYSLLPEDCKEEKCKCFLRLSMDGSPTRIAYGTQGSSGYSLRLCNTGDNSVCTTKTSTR
Sequence of Plasma kallikrein (P03952 391-638 limits assumed): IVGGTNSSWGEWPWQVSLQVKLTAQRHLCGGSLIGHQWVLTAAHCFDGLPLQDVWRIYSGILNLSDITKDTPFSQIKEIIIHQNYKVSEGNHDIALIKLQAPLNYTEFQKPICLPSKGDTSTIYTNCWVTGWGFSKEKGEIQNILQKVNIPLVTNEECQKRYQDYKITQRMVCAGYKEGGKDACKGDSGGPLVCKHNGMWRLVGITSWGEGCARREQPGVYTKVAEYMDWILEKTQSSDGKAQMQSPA
Sequence of Coagulation factor X (P00742 41-179 limits assumed): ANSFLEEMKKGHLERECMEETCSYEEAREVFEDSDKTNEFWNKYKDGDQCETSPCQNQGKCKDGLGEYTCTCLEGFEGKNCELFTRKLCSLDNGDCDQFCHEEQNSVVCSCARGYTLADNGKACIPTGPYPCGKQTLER
Sequence of Coagulation factor X (P00742 235-488 limits assumed): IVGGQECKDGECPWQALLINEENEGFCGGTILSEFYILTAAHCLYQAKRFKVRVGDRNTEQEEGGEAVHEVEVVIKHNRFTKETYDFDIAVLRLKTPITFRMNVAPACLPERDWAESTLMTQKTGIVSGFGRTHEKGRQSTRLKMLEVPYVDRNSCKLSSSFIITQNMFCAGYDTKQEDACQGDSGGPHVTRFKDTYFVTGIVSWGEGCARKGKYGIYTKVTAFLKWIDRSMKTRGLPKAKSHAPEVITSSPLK
Sequence of Kallikrein-7 (P49862 whole entry): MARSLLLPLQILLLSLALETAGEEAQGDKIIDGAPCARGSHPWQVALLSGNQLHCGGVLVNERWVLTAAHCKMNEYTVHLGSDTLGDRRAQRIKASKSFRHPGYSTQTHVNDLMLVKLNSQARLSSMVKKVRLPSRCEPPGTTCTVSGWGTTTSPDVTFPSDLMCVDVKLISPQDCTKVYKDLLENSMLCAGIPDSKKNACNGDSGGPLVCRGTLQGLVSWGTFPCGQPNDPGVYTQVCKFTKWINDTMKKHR
Sequence of Plasminogen (P00747 97-580 limits assumed): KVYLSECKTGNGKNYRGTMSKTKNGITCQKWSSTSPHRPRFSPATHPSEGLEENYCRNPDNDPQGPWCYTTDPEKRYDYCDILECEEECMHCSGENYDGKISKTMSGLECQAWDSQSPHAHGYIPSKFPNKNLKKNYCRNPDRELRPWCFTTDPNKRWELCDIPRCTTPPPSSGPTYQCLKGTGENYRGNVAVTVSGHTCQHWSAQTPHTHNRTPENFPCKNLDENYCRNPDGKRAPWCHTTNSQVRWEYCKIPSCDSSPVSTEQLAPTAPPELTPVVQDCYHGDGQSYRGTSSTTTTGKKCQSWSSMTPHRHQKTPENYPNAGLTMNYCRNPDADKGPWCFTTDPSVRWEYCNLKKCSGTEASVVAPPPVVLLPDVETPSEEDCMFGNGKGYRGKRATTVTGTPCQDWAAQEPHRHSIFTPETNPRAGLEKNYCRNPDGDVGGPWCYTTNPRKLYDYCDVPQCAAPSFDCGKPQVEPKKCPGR
Sequence of Plasminogen (P00747 581-810 limits assumed): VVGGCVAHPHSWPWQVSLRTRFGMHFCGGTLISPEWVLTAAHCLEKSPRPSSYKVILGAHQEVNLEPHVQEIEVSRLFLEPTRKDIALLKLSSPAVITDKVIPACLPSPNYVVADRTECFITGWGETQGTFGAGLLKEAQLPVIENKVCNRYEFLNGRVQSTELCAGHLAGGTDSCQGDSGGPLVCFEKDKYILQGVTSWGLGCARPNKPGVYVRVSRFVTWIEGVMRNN
Sequence of Kallikrein-4 (Q9Y5K2 whole entry): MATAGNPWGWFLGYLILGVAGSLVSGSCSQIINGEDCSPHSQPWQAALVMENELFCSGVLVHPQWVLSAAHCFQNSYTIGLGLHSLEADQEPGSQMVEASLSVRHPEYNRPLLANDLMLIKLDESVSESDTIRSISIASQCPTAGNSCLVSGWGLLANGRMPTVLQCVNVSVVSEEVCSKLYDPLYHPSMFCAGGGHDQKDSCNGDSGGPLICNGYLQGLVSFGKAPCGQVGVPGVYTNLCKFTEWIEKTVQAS

`CC[C@H](C)[C@@H]1NC(=O)[C@@H]2CSSC[C@@H]3NC(=O)[C@H](Cc4ccccc4)NC(=O)CNC(=O)CNC(=O)[C@H](CC(=O)O)NC(=O)[C@H](CO)NC(=O)CNC(=O)[C@H](CO)NC(=O)CNC(=O)[C@@H]4CSSC[C@H](NC(=O)[C@H](CC(=O)O)NC(=O)[C@H](CO)NC(=O)[C@H](CC(=O)O)NC(=O)[C@H](CCCNC(=N)N)NC(=O)[C@H](CCCNC(=N)N)NC(=O)[C@H](CSSC[C@H](NC1=O)C(=O)N[C@@H](CCCNC(=N)N)C(=O)NCC(=O)N[C@@H](CC(N)=O)C(=O)NCC(=O)N[C@@H](Cc1ccc(O)cc1)C(=O)N4)NC(=O)[C@H](CCCCN)NC(=O)[C@H](CCCCN)NC(=O)[C@H](CC(C)C)NC(=O)[C@H]([C@@H](C)CC)NC(=O)[C@H](CCCNC(=N)N)NC(=O)[C@H](CCC(N)=O)NC3=O)C(=O)N1CCC[C@H]1C(=O)NCC(=O)N[C@@H](C)C(=O)N2` (cyclo(ACICRGNGYCGSGSDGGFCQRILKKCRRDSDCPG); disulfide 2-19, 4-26, 10-32): the Ki – broadly, a dissociation constant, usually derived from enzyme kinetics or from competition with a known ligand – on Kallikrein-5 is > 10 µM; on Kallikrein-14, > 10 µM; on Plasminogen it was > 10 µM; on Coagulation factor X it was 0.5 µM; at Plasma kallikrein it was > 10 µM; on Kallikrein-7, > 10 µM. The inhibition constant (Ki) at Trypsin was 0.031 µM; at Coagulation factor XII, > 10 µM; at Prothrombin it was > 10 µM; at Kallikrein-4 it was 0.0001 µM. Further, the Ratio Ki in the series listed under Homo sapiens [1] was > 100000; in the series filed under Homo sapiens [2] it was > 100000; in the series filed under Homo sapiens [3], > 100000; in the series filed under Homo sapiens [5], > 100000; in the series filed under Homo sapiens [6] it was > 100000; in the series filed under Homo sapiens [7], 5000. Moreover, the Ratio Ki in the series listed under Homo sapiens [8] and in the series filed under Homo sapiens [9] was > 100000 each time. In addition, the Activity result in the series with HeLa is “Non-Toxic”. This compound showed a Drug uptake in [4] of 23%. In addition, the Stability entry in series [10] is given as “Stable”.
As to `CC[C@H](C)[C@@H]1NC(=O)[C@@H]2CSSC[C@@H]3NC(=O)[C@H](Cc4ccccc4)NC(=O)CNC(=O)CNC(=O)[C@H](CC(=O)O)NC(=O)[C@H](CO)NC(=O)CNC(=O)[C@H](CO)NC(=O)CNC(=O)[C@@H]4CSSC[C@H](NC(=O)[C@H](CC(=O)O)NC(=O)[C@H](CO)NC(=O)[C@H](CC(=O)O)NC(=O)[C@H](CCC(N)=O)NC(=O)[C@H](CCC(N)=O)NC(=O)[C@H](CSSC[C@H](NC1=O)C(=O)N[C@@H](CCCCN)C(=O)NCC(=O)N[C@@H](CC(N)=O)C(=O)NCC(=O)N[C@@H](Cc1ccc(O)cc1)C(=O)N4)NC(=O)[C@H](CCC(N)=O)NC(=O)[C@H](CCC(N)=O)NC(=O)[C@H](CC(C)C)NC(=O)[C@H]([C@@H](C)CC)NC(=O)[C@H](CCCNC(=N)N)NC(=O)[C@H](CCC(N)=O)NC3=O)C(=O)N1CCC[C@H]1C(=O)NCC(=O)N[C@@H](C)C(=O)N2` (cyclo(ACICKGNGYCGSGSDGGFCQRILQQCQQDSDCPG); disulfide 2-19, 4-26, 10-32), the inhibitory constant (Ki) on Kallikrein-5 is > 10 µM; at Kallikrein-14 it was > 10 µM; at Plasminogen, > 10 µM; at Coagulation factor X, 0.52 µM; at Plasma kallikrein, > 10 µM; on Kallikrein-7, > 10 µM. In addition, the Ki on Trypsin is 0.0069 µM; on Coagulation factor XII it was > 10 µM; on Prothrombin, > 10 µM; at Kallikrein-4, 0.00044 µM. In the series on HeLa, the Activity entry was “Non-Toxic”. In addition, in series [4], the Drug uptake result was “Not Active”. Besides, in series [10], the Stability result is given as “Stable”.
